Source: article PMC7862734 (Investigative Ophthalmology & Visual Science, 2021)
*: point of attachment. Biotin = O=C1N[C@H]2[C@H](CS[C@H]2CCCCC(=O)*)N1

Key:
[1] = intravitreal, human eyes; cited from earlier work
[2] = system: laser-induced CNV in C57BL/6 mice; assay: Laser-induced choroidal neovascularization; format: in vivo, mouse
Summary of the method: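 C57BL/6 mice (7 weeks). Four 532 nm laser burns per mouse (200–355 mW, 50 µm, 70 msec). Test compound given as a daily eye drop (2 or 5 µg/eye in 5 µL PBS, days 1–14 or days 7–14) or as an intravitreal injection after laser (0.5–10 µg in 2 µL PBS), against control peptide or PBS. Day-14 OCT cross-section and ILB4-stained choroidal flat-mount area, averaged per mouse.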

[3] = Biodistribution after eye drop, cryosection stained with Alexa 488-streptavidin; format: in vivo, mouse; settings: eye drop 5 µg/eye, C57BL/6, time points 10 minutes, 30 minutes, 1 hour, 2 hours, streptavidin staining
[4] = biological target: cytosolic kinase domain of EGFR (Homo sapiens, UniProt P00533); assay: SPR; format: binding; settings: protein up to 200 nM, HBS-EP, 25°C
[5] = biological target: cytosolic kinase domain of PDGFRα (Homo sapiens, UniProt P16234); assay: SPR; format: binding; settings: protein up to 200 nM, HBS-EP, 25°C
[6] = biological target: cytosolic kinase domain of PDGFRβ (Homo sapiens, UniProt P09619); assay: SPR; format: binding; settings: protein up to 200 nM, HBS-EP, 25°C
Centaurin alpha (CentA) = biological target: T1, Centaurin alpha (CentA) (Homo sapiens, UniProt O75689); assay: Pull-down assay from HUVEC lysate, Western blotting; format: binding; settings: biotin-peptide on streptavidin beads
T1 sequence (O75689 1-374): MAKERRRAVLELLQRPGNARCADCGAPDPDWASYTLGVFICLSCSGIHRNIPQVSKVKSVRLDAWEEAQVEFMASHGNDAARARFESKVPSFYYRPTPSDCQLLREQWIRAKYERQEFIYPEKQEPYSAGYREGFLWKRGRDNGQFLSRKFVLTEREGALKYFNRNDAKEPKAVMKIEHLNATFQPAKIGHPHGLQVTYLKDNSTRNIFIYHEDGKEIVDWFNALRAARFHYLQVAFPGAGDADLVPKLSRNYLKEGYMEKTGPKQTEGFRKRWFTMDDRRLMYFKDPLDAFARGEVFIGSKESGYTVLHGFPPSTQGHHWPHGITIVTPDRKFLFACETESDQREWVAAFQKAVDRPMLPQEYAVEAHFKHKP
Summary of the method: (§1)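 HUVEC at passage 3–6 grown in EGM2 and lysed. Lysate incubated with biotinylated test or control peptide captured on streptavidin beads. After washing, bound proteins and lysate input were immunoblotted with antibodies to VEGFR2 and Centaurin A.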

VEGFR2 = VEGFR2 (Homo sapiens, UniProt P35968); assay: as above; format: binding; settings: biotin-peptide on streptavidin beads
Summary of the method: as §1

[7] = biological target: Kinesin-derived angiogenesis inhibitor (KAI), biotinylated (human) (UniProt Q9NQT8); assay: SPR
[8] = biological target: recombinant cytosolic domain (789-1356 aa) of VEGFR2 (UniProt P35968 789-1356); assay: SPR
recombinant cytosolic domain (789-1356 aa) of VEGFR2, sequence (P35968 789-1356): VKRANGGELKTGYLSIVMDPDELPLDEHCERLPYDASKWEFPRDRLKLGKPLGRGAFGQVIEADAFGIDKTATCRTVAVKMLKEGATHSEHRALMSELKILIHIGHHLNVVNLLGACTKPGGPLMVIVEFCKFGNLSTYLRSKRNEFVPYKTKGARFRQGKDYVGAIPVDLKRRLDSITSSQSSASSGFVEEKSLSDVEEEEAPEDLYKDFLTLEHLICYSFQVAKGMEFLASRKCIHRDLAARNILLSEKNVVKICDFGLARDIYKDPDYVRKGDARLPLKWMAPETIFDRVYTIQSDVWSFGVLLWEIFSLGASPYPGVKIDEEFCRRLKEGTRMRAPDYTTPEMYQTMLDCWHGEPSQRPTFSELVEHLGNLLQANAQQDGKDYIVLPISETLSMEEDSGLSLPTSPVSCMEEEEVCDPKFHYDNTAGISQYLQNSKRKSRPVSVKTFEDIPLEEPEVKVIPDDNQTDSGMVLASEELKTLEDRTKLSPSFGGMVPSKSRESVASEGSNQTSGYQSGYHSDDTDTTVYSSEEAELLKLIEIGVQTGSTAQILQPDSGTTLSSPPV

cytosolic kinase domain of PDGFRα, sequence (P16234 550-1089 limits assumed): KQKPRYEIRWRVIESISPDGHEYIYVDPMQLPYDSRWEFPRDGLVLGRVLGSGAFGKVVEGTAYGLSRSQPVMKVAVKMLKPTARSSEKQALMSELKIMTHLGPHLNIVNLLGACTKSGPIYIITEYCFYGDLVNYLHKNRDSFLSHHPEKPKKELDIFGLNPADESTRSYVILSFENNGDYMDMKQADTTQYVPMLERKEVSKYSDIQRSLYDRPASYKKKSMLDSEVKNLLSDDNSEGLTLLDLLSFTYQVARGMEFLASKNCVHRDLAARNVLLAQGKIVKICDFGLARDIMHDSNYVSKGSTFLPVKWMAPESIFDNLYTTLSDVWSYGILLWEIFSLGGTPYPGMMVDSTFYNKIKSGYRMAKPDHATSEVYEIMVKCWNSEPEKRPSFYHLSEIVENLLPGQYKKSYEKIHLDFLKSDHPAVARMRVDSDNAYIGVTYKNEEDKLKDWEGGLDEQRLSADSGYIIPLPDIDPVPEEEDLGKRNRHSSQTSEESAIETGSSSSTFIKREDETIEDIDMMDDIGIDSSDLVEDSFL
cytosolic kinase domain of PDGFRβ, sequence (P09619 554-1106 limits assumed): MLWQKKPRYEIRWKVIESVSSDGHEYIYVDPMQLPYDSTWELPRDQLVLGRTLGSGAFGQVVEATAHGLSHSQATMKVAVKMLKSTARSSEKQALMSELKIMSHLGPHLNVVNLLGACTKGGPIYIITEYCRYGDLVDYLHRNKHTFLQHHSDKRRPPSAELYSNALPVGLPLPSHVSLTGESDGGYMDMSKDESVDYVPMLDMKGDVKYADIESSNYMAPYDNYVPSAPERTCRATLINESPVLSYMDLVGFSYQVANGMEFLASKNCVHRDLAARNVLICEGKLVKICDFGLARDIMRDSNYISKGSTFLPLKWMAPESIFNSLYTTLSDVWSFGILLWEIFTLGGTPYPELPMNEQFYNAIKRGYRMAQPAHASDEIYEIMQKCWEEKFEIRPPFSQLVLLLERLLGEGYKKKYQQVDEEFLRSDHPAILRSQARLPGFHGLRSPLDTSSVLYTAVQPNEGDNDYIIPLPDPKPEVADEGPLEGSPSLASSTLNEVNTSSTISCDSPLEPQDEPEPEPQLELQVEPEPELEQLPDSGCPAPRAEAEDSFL
VEGFR2, sequence (P35968 20-1356): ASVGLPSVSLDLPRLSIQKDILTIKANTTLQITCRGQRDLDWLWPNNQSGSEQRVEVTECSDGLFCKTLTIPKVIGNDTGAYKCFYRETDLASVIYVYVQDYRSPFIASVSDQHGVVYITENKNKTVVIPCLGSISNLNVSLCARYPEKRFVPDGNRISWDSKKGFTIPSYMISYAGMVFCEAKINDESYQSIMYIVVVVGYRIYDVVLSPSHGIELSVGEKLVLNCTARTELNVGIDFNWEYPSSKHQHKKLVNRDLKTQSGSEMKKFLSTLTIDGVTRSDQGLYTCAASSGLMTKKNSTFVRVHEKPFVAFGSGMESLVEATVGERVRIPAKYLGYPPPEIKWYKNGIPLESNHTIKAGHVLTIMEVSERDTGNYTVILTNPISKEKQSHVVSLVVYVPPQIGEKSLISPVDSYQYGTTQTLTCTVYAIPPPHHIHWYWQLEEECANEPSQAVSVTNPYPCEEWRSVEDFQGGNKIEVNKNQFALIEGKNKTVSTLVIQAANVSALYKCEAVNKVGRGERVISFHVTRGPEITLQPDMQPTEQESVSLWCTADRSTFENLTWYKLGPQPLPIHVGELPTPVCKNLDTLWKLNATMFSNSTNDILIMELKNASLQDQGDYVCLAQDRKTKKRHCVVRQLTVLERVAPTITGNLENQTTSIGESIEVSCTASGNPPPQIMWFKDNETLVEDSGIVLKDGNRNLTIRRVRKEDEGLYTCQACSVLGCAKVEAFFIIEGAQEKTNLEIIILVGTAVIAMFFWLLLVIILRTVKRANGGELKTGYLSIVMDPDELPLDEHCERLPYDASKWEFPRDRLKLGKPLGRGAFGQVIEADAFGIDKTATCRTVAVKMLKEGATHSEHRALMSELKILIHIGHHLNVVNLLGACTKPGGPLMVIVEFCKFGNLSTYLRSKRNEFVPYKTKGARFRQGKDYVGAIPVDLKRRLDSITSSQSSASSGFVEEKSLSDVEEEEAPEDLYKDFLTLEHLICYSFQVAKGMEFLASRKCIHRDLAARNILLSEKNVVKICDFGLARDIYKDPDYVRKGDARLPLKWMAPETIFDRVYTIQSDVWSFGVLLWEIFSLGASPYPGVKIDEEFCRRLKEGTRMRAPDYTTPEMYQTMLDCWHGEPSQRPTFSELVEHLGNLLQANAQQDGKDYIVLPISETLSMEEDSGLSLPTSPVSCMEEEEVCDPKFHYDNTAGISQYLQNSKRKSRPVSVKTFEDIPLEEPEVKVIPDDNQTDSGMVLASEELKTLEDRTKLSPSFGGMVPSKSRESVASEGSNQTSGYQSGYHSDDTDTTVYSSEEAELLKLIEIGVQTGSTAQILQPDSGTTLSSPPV

In the case of bevacizumab, the Aqueous half-life [1] is given as 236 h.

For ranibizumab, the Aqueous half-life [1] is given as 173 h.

In the case of “KAI: 23 aa peptide, aa 1238-1260 of human KIF13B, minimum binding site to VEGFR2; biotinylated N-terminus, amidated C-terminus (Biotin-SRGTPVDERLFLIVRVTVQLSHP-NH2; SMILES CC[C@H](C)[C@H](NC(=O)[C@H](CC(C)C)NC(=O)[C@H](Cc1ccccc1)NC(=O)[C@H](CC(C)C)NC(=O)[C@H](CCCNC(=N)N)NC(=O)[C@H](CCC(=O)O)NC(=O)[C@H](CC(=O)O)NC(=O)[C@@H](NC(=O)[C@@H]1CCCN1C(=O)[C@@H](NC(=O)CNC(=O)[C@H](CCCNC(=N)N)NC(=O)[C@H](CO)NC(=O)CCCC[C@@H]1SC[C@@H]2NC(=O)N[C@@H]21)[C@@H](C)O)C(C)C)C(=O)N[C@H](C(=O)N[C@@H](CCCNC(=N)N)C(=O)N[C@H](C(=O)N[C@H](C(=O)N[C@H](C(=O)N[C@@H](CCC(N)=O)C(=O)N[C@@H](CC(C)C)C(=O)N[C@@H](CO)C(=O)N[C@@H](Cc1c[nH]cn1)C(=O)N1CCC[C@H]1C(N)=O)C(C)C)[C@@H](C)O)C(C)C)C(C)C)”, the “Regression of developed CNV” value ([2]; eye drop 5 µg/eye daily from day 7 to day 14) is reported as “effective to regress neovascularization”, the “Area of CNV measured by OCT (cross-section) vs ctrl” value ([2]; eye drop 2∼5 µg/eye daily day 1 to day 14, 200 mW laser, day 14) is reported as “significantly reduced” and the “Effect on CNV vs PBS (OCT and ILB4 staining)” value ([2]; intravitreal injection 2 µg in 2 µL PBS after laser burn, 355 mW, C57BL/6, P = 0.045 (OCT), P = 0.034 (ILB4), one-way ANOVA) is reported as “significantly inhibited”. The “Time at which peptide was detected in the retina and choroid” value [3] was 30 min, the “Binding of EGFR to immobilized peptide (in words)” value [4] was “did not bind” and the “Binding of PDGFRα to immobilized peptide (in words)” value [5] was “did not bind”. For the same molecule, the “Binding of PDGFRβ to immobilized peptide (in words)” value [6] was “very weak binding”, the “Interaction with CentA in pull-down” value (Centaurin alpha (CentA)) was “does not bind” and the “Interaction with VEGFR2 in pull-down” value (VEGFR2) was “interacts”.

“recombinant cytosolic domain of PDGFRB (domain or fragment)” gave a Kd [7] greater than 200 nM.

B1: Kinesin-derived angiogenesis inhibitor (KAI), biotinylated (peptide, UniProt Q9NQT8 1238-1260, looked up)
peptide: Biotin-SRGTPVDERLFLIVRVTVQLSHP-NH2
SMILES: CC[C@H](C)[C@H](NC(=O)[C@H](CC(C)C)NC(=O)[C@H](Cc1ccccc1)NC(=O)[C@H](CC(C)C)NC(=O)[C@H](CCCNC(=N)N)NC(=O)[C@H](CCC(=O)O)NC(=O)[C@H](CC(=O)O)NC(=O)[C@@H](NC(=O)[C@@H]1CCCN1C(=O)[C@@H](NC(=O)CNC(=O)[C@H](CCCNC(=N)N)NC(=O)[C@H](CO)NC(=O)CCCC[C@@H]1SC[C@@H]2NC(=O)N[C@@H]21)[C@@H](C)O)C(C)C)C(=O)N[C@H](C(=O)N[C@@H](CCCNC(=N)N)C(=O)N[C@H](C(=O)N[C@H](C(=O)N[C@H](C(=O)N[C@@H](CCC(N)=O)C(=O)N[C@@H](CC(C)C)C(=O)N[C@@H](CO)C(=O)N[C@@H](Cc1c[nH]cn1)C(=O)N1CCC[C@H]1C(N)=O)C(C)C)[C@@H](C)O)C(C)C)C(C)C
Molecule B1 has a Kd [8] of 6.8 ± 0.6 nM.
